In ChEMBL document CHEMBL3232914, “Ultrasound promoted one pot synthesis of novel fluorescent triazolyl spirocyclic oxindoles using DBU based task specific ionic liquids and their antimicrobial activity” (2014):
≈ marks a conversion by molar mass, not a printed value. Calls of active or inactive are those of the source. The calls are words filed in the database; no cut-off is given here.

Tests used:
Candida albicans [1] = experiment: Antifungal activity against Candida albicans MTCC 227 assessed as growth inhibition by macrodilution tube method; assay type: functional
Method in brief: (§1)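 The MIC against the yeasts was determined with amphotericin-B as the reference standard drug.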

Candida albicans [2] = experiment: Antifungal activity against Candida albicans MTCC 227 assessed as growth inhibition at 4 mg/mL after 24 hrs by agar well diffusion method; assay type: functional; conditions: MTCC 227, 24 h, read-out: DIZ
Method in brief: (§2)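 Agar wells 8 mm in diameter. The read-out is the diameter of the growth inhibition zone in mm, including the well, given as the mean of three replicates.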

Staphylococcus aureus [3] = experiment: Antibacterial activity against Staphylococcus aureus MTCC 96 assessed as growth inhibition at 4 mg/mL after 24 hrs by agar well diffusion method; assay type: functional; conditions: MTCC 96, 24 h, read-out: DIZ; method in brief: as §2
Bacillus subtilis [4] = experiment: Antibacterial activity against Bacillus subtilis MTCC 121 assessed as growth inhibition after 24 hrs by macrodilution tube method; assay type: functional; conditions: MTCC 121, 24 h
Bacillus subtilis [5] = experiment: Antibacterial activity against Bacillus subtilis MTCC 121 assessed as growth inhibition at 4 mg/mL after 24 hrs by agar well diffusion method; assay type: functional; conditions: MTCC 121, 24 h, read-out: DIZ; method in brief: as §2
Saccharomyces cerevisiae [6] = experiment: Antifungal activity against Saccharomyces cerevisiae MTCC 170 assessed as growth inhibition by macrodilution tube method; assay type: functional; method in brief: as §1
Escherichia coli = experiment: Antibacterial activity against Escherichia coli MTCC 1652 assessed as growth inhibition at 4 mg/mL after 24 hrs by agar well diffusion method; assay type: functional, organism-based
Method in brief: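 Agar well diffusion with 8 mm wells. The inhibition zone diameter is reported in mm, with the well diameter included. Values are means of three replicates.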

Staphylococcus aureus [7] = experiment: Bactericidal activity against Staphylococcus aureus MTCC 96 after 24 hrs; assay type: functional; conditions: MTCC 96, 24 h
Saccharomyces cerevisiae [8] = experiment: Antifungal activity against Saccharomyces cerevisiae MTCC 170 assessed as growth inhibition at 4 mg/mL after 24 hrs by agar well diffusion method; assay type: functional; conditions: MTCC 170, 24 h, read-out: DIZ; method in brief: as §2
Staphylococcus aureus [9] = experiment: Antibacterial activity against Staphylococcus aureus MTCC 96 assessed as growth inhibition after 24 hrs by macrodilution tube method; assay type: functional; conditions: MTCC 96, 24 h
Bacillus subtilis [10] = experiment: Bactericidal activity against Bacillus subtilis MTCC 121 after 24 hrs; assay type: functional; conditions: MTCC 121, 24 h
Pseudomonas aeruginosa = conditions: MTCC 741, 4 mg/mL

Structure (SMILES) | MIC (Candida albicans [1]) [µg/mL] | zone of inhibition at 4000 µg/mL (Candida albicans [2]) [mm] | zone of inhibition at 4000 µg/mL (Staphylococcus aureus [3]) [mm] | MIC (Bacillus subtilis [4]) [µg/mL] | zone of inhibition at 4000 µg/mL (Bacillus subtilis [5]) [mm] | MIC (Saccharomyces cerevisiae [6]) [µg/mL] | diameter of the inhibition zone (DIZ) (Escherichia coli) | MBC (Staphylococcus aureus [7]) [µg/mL] | zone of inhibition at 4000 µg/mL (Saccharomyces cerevisiae [8]) [mm] | MIC (Staphylococcus aureus [9]) [µg/mL] | MBC (Bacillus subtilis [10]) [µg/mL] | DIZ (Pseudomonas aeruginosa)
Cn1c2c(c(=O)n(C)c1=O)C1(C(=O)N(Cc3cn(-c4ccc(Br)cc4)nn3)c3ccccc31)C(C#N)=C(N)O2 (stereo not given) | 256 (≈ 436 µM) | 13.3 | 20.6 | 16 (≈ 27.2 µM) | 22.3 | 128 (≈ 218 µM) | inactive | 64 (≈ 109 µM) | 15.3 | 32 (≈ 54.5 µM) | 64 (≈ 109 µM) | inactive
CC1(C)CC(=O)C2=C(C1)OC(N)=C(C#N)C21C(=O)N(Cc2cn(-c3ccc([N+](=O)[O-])cc3)nn2)c2ccccc21 (stereo not given) | 256 (≈ 476 µM) | 14.3 | 16.6 | 128 (≈ 238 µM) | 17.3 | 256 (≈ 476 µM) | inactive | 128 (≈ 238 µM) | 15.3 | 128 (≈ 238 µM) | 256 (≈ 476 µM) | inactive
CC1(C)CC(=O)C2=C(C1)OC(N)=C(C#N)C21C(=O)N(Cc2cn(-c3ccccc3)nn2)c2ccccc21 (stereo not given) | 256 (≈ 520 µM) | 13.3 | 14.6 | 128 (≈ 260 µM) | 16.3 | 256 (≈ 520 µM) | inactive | 128 (≈ 260 µM) | 14.3 | 128 (≈ 260 µM) | 256 (≈ 520 µM) | inactive
Cc1ccc(-n2cc(CN3C(=O)C4(C(C#N)=C(N)Oc5c4c(=O)n(C)c(=O)n5C)c4ccccc43)nn2)cc1 (stereo not given) | 512 (≈ 980 µM) | 12.3 | 14.3 | 128 (≈ 245 µM) | 16.3 | 256 (≈ 490 µM) | inactive | 256 (≈ 490 µM) | 14.3 | 128 (≈ 245 µM) | 128 (≈ 245 µM) | inactive
N#CC1=C(N)OC2=C(C(=O)CCC2)C12C(=O)N(Cc1cn(-c3ccc([N+](=O)[O-])cc3)nn1)c1ccccc12 (stereo not given) | 512 (≈ 1000 µM) | 12.3 | 17.6 | 128 (≈ 251 µM) | 18.6 | 256 (≈ 502 µM) | inactive | 256 (≈ 502 µM) | 13.6 | 128 (≈ 251 µM) | 256 (≈ 502 µM) | inactive
C[C@@H]1[C@H](O)[C@@H](C)/C=C/C=C/C=C/C=C/C=C/C=C/C=C/[C@H](O[C@@H]2O[C@H](C)[C@@H](O)[C@H](N)[C@@H]2O)C[C@@H]2O[C@](O)(C[C@@H](O)C[C@@H](O)[C@H](O)CC[C@@H](O)C[C@@H](O)CC(=O)O[C@H]1C)C[C@H](O)[C@H]2C(=O)O [AMPHOTERICIN B] | 100 (≈ 108 µM) | 17.6 |  |  |  | 100 (≈ 108 µM) |  |  | 18.3 |  |  | 
COc1ccc(-n2cc(CN3C(=O)C4(C(C#N)=C(N)OC5=C4C(=O)CCC5)c4ccccc43)nn2)cc1 (stereo not given) | 128 (≈ 259 µM) | 16 | 14 | 32 (≈ 64.7 µM) | 15.6 | 64 (≈ 129 µM) | inactive | 512 (≈ 1040 µM) | 16.3 | 64 (≈ 129 µM) | 128 (≈ 259 µM) | inactive
CC1(C)CC(=O)C2=C(C1)OC(N)=C(C#N)C21C(=O)N(Cc2cn(-c3cccc(Cl)c3)nn2)c2ccccc21 (stereo not given) | 512 (≈ 972 µM) | 12.3 | 19.3 | 32 (≈ 60.7 µM) | 20.6 | 256 (≈ 486 µM) | inactive | 128 (≈ 243 µM) | 13.6 | 64 (≈ 121 µM) | 128 (≈ 243 µM) | inactive
N#CC1=C(N)OC2=C(C(=O)CCC2)C12C(=O)N(Cc1cn(-c3ccc(Br)cc3)nn1)c1ccccc12 (stereo not given) | 512 (≈ 942 µM) | 12.6 | 18.6 | 32 (≈ 58.9 µM) | 20.3 | 256 (≈ 471 µM) | inactive | 64 (≈ 118 µM) | 14.3 | 64 (≈ 118 µM) | 128 (≈ 236 µM) | inactive
COc1ccc(-n2cc(CN3C(=O)C4(C(C#N)=C(N)Oc5c4c(=O)n(C)c(=O)n5C)c4ccccc43)nn2)cc1 (stereo not given) | 128 (≈ 238 µM) | 14.6 | 15.3 | 128 (≈ 238 µM) | 17.6 | 64 (≈ 119 µM) | inactive | 512 (≈ 951 µM) | 17.6 | 256 (≈ 475 µM) | 256 (≈ 475 µM) | inactive
COc1ccc(-n2cc(CN3C(=O)C4(C(C#N)=C(N)OC5=C4C(=O)CC(C)(C)C5)c4ccccc43)nn2)cc1 (stereo not given) | 128 (≈ 245 µM) | 16.6 | 15.6 | 128 (≈ 245 µM) | 17.3 | 64 (≈ 122 µM) | inactive | 256 (≈ 490 µM) | 15.6 | 128 (≈ 245 µM) | 256 (≈ 490 µM) | inactive
CC1(C)CC(=O)C2=C(C1)OC(N)=C(C#N)C21C(=O)N(Cc2cn(-c3ccc(Br)cc3)nn2)c2ccccc21 (stereo not given) | 512 (≈ 896 µM) | 13.3 | 19.3 | 16 (≈ 28 µM) | 22.2 | 128 (≈ 224 µM) | inactive | 128 (≈ 224 µM) | 14.6 | 32 (≈ 56 µM) | 64 (≈ 112 µM) | inactive
Cc1ccc(-n2cc(CN3C(=O)C4(C(C#N)=C(N)OC5=C4C(=O)CC(C)(C)C5)c4ccccc43)nn2)cc1 (stereo not given) | 512 (≈ 1010 µM) | 12.6 | 14.3 | 32 (≈ 63.2 µM) | 15.6 | 256 (≈ 505 µM) | inactive | 256 (≈ 505 µM) | 14 | 128 (≈ 253 µM) | 256 (≈ 505 µM) | inactive
CC1(C)CC(=O)C2=C(C1)OC(N)=C(C#N)C21C(=O)N(Cc2cn(-c3ccc(F)c(Cl)c3)nn2)c2ccccc21 (stereo not given) | 256 (≈ 470 µM) | 13.6 | 19.6 | 32 (≈ 58.7 µM) | 21.3 | 256 (≈ 470 µM) | inactive | 128 (≈ 235 µM) | 14.3 | 64 (≈ 117 µM) | 128 (≈ 235 µM) | inactive
